Test results from ChEMBL document CHEMBL3414559, “Novel C-4 heteroaryl 13-cis-retinamide Mnk/AR degrading agents inhibit cell proliferation and migration and induce apoptosis in human breast and prostate cancer cells and suppress growth of MDA-MB-231 human breast and CWR22Rv1 human prostate tumor xenografts in mice” (J Med Chem, 2015).
Active and inactive are the calls of the source. The rule behind the calls is not given here.

Columns and labels:
[1] = test system: MDA-MB-231; assay: Antitumor activity against human MDA-MB-231 cells xenografted in nude mouse assessed as reduction in peIF4E protein expression at 20 mg/kg, ip dosed once daily for 5 days per week for 28 days by SDS-PAGE and Western blotting method
[2] = test system: MCF7; assay: Growth inhibition of human MCF7 cells by MTT assay; type: functional
Summary of the method: (§1)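 Cells grown in RPMI 1640 with 10% FBS, plated at 2500 cells/well, treated across a dose range; growth read by MTT. GI50 taken from dose–response curves by nonlinear regression, at least three independent experiments.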

[3] = test system: MDA-MB-231; assay: Antitumor activity against human MDA-MB-231 cells xenografted in nude mouse assessed as reduction in cyclin D1 protein expression at 20 mg/kg, ip dosed once daily for 5 days per week for 28 days by SDS-PAGE and Western blotting method
[4] = test system: MDA-MB-468; assay: Reduction in peIF4E protein expression in human MDA-MB-468 cells at 0.63 uM to 20 uM after 24 hrs by SDS-PAGE and Western blotting method; type: functional, cell-based
Summary of the method: (§2)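 MCF-7, MDA-MB-231 and MDA-MB-468 cells, kept in RPMI 1640 with 10% FBS, were exposed for 24 h to a range of concentrations, with DMSO vehicle controls. Equal protein from lysates was separated by SDS–PAGE and probed for Mnk1, Mnk2, peIF4E, eIF4E and cPARP. GAPDH reprobing served as loading control.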

[5] = Growth inhibition of human PC3 cells by MTT assay; type: functional; settings: PC-3
Summary of the method: as §1

[6] = test system: Mus musculus; assay: Toxicity in human MDA-MB-231 cells xenografted athymic nude mouse assessed as induction of toxic signs at 20 mg/kg, ip dosed once daily for 5 days per week for 28 days; settings: in vivo
[7] = test system: LNCaP; assay: Induction of apoptosis in human LNCAP cells assessed as increase in c-PARP formation at 0.6 uM to 20 uM after 24 hrs by SDS-PAGE and Western blotting method; type: functional, cell-based
Summary of the method: (§3)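 LNCaP cells (RPMI 1640, 10% FBS) exposed 24 h to 0.6–20 μM, DMSO vehicle control; equal protein on SDS–PAGE, immunoblotted for fAR, Mnk1/2, peIF4E, cyclin D1 and cleaved PARP; β-actin reprobe for loading.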

[8] = test system: MDA-MB-231; assay: Reduction in peIF4E protein expression in human MDA-MB-231 cells at 0.63 uM to 20 uM after 24 hrs by SDS-PAGE and Western blotting method; type: functional, cell-based
Summary of the method: as §2

[9] = test system: MDA-MB-468; assay: Growth inhibition of human MDA-MB-468 cells by MTT assay; type: functional
Summary of the method: as §1

[10] = test system: MCF7; assay: Induction of apoptosis in human MCF7 cells assessed as increase in c-PARP formation at 0.63 uM to 20 uM after 24 hrs by SDS-PAGE and Western blotting method; type: functional, cell-based
Summary of the method: (§4)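 Breast cancer cells in RPMI 1640 with 10% FBS treated 24 h at indicated concentrations, DMSO vehicle control; equal protein loaded on SDS–PAGE and immunoblotted for Mnk1, Mnk2, peIF4E, eIF4E and cleaved PARP; blots reprobed for GAPDH as loading control.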

[11] = test system: MDA-MB-468; assay: Reduction in Mnk1 protein expression in human MDA-MB-468 cells at 0.63 uM to 20 uM after 24 hrs by SDS-PAGE and Western blotting method; type: functional, cell-based
Summary of the method: as §4

[12] = test system: MDA-MB-468; assay: Induction of apoptosis in human MDA-MB-468 cells assessed as increase in c-PARP formation at 0.63 uM to 20 uM after 24 hrs by SDS-PAGE and Western blotting method; type: functional, cell-based
Summary of the method: as §4

[13] = test system: Mus musculus; assay: Toxicity in human MDA-MB-231 cells xenografted athymic nude mouse assessed as effect on body weight at 20 mg/kg, ip dosed once daily for 5 days per week for 28 days; settings: in vivo
[14] = test system: LNCaP; assay: Effect on total eIF4E protein expression in human LNCAP cells at 0.6 uM to 20 uM after 24 hrs by SDS-PAGE and Western blotting method; type: functional, cell-based
[15] = test system: MDA-MB-231; assay: Effect on total eIF4E protein expression in human MDA-MB-231 cells at 0.63 uM to 20 uM after 24 hrs by SDS-PAGE and Western blotting method; type: functional, cell-based
Summary of the method: as §4

[16] = test system: MDA-MB-231; assay: Antitumor activity against human MDA-MB-231 cells xenografted in nude mouse assessed as reduction in Mnk1/2 protein expression at 20 mg/kg, ip dosed once daily for 5 days per week for 28 days by SDS-PAGE and Western blotting method
[17] = test system: MDA-MB-468; assay: Reduction in Mnk2 protein expression in human MDA-MB-468 cells at 0.63 uM to 20 uM after 24 hrs by SDS-PAGE and Western blotting method; type: functional, cell-based
Summary of the method: as §4

[18] = Growth inhibition of human SKBR3 cells by MTT assay; type: functional; settings: SK-BR-3
Summary of the method: as §1

[19] = test system: LNCaP; assay: Reduction in Mnk1 protein expression in human LNCAP cells at 0.6 uM to 20 uM after 24 hrs by SDS-PAGE and Western blotting method; type: functional, cell-based
Summary of the method: as §3

[20] = Growth inhibition of human CWR22Rv1 cells by MTT assay; type: functional, CWR22R; settings: 22Rv1
Summary of the method: as §1

[21] = test system: LNCaP; assay: Reduction in Mnk2 protein expression in human LNCAP cells at 0.6 uM to 20 uM after 24 hrs by SDS-PAGE and Western blotting method; type: functional, cell-based
Summary of the method: as §3

[22] = test system: MDA-MB-231; assay: Antitumor activity against human MDA-MB-231 cells xenografted in nude mouse assessed as increase in Bad protein expression at 20 mg/kg, ip dosed once daily for 5 days per week for 28 days by SDS-PAGE and Western blotting method
[23] = test system: MDA-MB-231; assay: Antitumor activity against human MDA-MB-231 cells xenografted in nude mouse assessed as increase in Bax protein expression at 20 mg/kg, ip dosed once daily for 5 days per week for 28 days by SDS-PAGE and Western blotting method
[24] = test system: MDA-MB-468; assay: Effect on total eIF4E protein expression in human MDA-MB-468 cells at 0.63 uM to 20 uM after 24 hrs by SDS-PAGE and Western blotting method; type: functional, cell-based
Summary of the method: as §4

[25] = test system: MDA-MB-231; assay: Inhibition of cell migration of human MDA-MB-231 cells at 5 uM after 24 hrs by wound healing assay; type: functional, cell-based
Summary of the method: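 Cells (5 × 10⁵ per well) grown to confluence, monolayer scratched at time zero, then exposed to 5 μM for 24 h; initial and final wounds photographed at 100×.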

GI50 [2] [µM]	GI50 [9] [µM]	SMILES	Activity [1]	Activity [3]	inhibition [4]	GI50 [5] [µM]	Activity [6]	Activity [7]	inhibition [8]	Activity [10]	inhibition [11]	Activity [12]	Activity [13]	Activity [14]	Activity [15]	Activity [16]	inhibition [17]	GI50 [18] [µM]	inhibition [19]	GI50 [20] [µM]	also measured
5.49	6.76	CC1=C(/C=C/C(C)=C/C=C/C(C)=C\C(=O)Nc2cccc(F)c2)C(C)(C)CCC1n1ccnc1 (stereo not given)	Active	Active	Dose-dependent effect	5.62	Non-toxic	Active	Dose-dependent effect	Dose-dependent effect	Dose-dependent effect	Dose-dependent effect	Non-toxic	inactive	inactive	Active	Dose-dependent effect	17	Dose-dependent effect	2.04	inhibition [21]: Dose-dependent effect; Activity [22]: Active; Activity [23]: Active; Activity [24]: inactive; inhibition [25]: Active
0.16	2.7	CC1=C(/C=C/C(C)=C/C=C/C(C)=C\C(=O)NCc2ccc(O)cc2)C(C)(C)CCC1n1ccnc1 (stereo not given)	Active	Active	Dose-dependent effect	3.54	Non-toxic	Active	Dose-dependent effect	Dose-dependent effect	Dose-dependent effect	Dose-dependent effect	Non-toxic	inactive	inactive	Active	Dose-dependent effect	2.45	Dose-dependent effect	1.86	inhibition [21]: Dose-dependent effect; Activity [22]: Active; Activity [23]: Active; Activity [24]: inactive; inhibition [25]: Active
